Source: ChEMBL document CHEMBL4020823, “Highly Selective, Potent, and Oral mTOR Inhibitor for Treatment of Cancer as Autophagy Inducer” (J Med Chem, 2018)
Active and inactive are the calls of the source. The rule behind the calls is not given here.

Tested on: HeLa
Experiment: Inhibition of mTORC1 in human HeLa cells assessed as reduction in 4E-BP1 phosphorylation at Thr37/46 residues at 0.5 to 1 uM by Western blot analysis
Assay type: cell-based
Procedure, shortened: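 Cells treated with the indicated concentrations, then whole-cell lysates immunoblotted. mTORC1 activity read as S6 and 4E-BP1 phosphorylation; mTORC2 activity read as AKT Ser473 phosphorylation. Blocking in 5% skim milk, primary antibodies at 4 °C overnight, peroxidase-conjugated secondary, ECL detection.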

**Q.** With `N#CCN1CCC(n2c(=O)cnc3cnc4ccc(-c5ccc(N)nc5)cc4c32)CC1` as the molecule, how does the inhibition read?
**A.** Active
